According to paper PMC3493172 (Biochemistry, 2012):
Numbering of substitutions follows the chain as printed. Where “and” joins values, the source holds several entries; their conditions need not be identical. Equal entries are not always repeated. Where two headings read alike, the source gives them in different places.

Experiments:
[1] = physiological conditions; cited from earlier work
glutamate transport = details: cited from earlier work
EAAC1R446Q = target: T1, EAAC1R446Q (Rattus norvegicus, UniProt P51907, R446Q); assay: Whole-cell current recording of EAAC1 with the R446Q mutation, exchange mode; type: cell-based; details: application of 1 mM L-glutamate or 0.2 mM TBOA; NaSCN pipette; 0 mV
T1 sequence (P51907 1-523 R446Q): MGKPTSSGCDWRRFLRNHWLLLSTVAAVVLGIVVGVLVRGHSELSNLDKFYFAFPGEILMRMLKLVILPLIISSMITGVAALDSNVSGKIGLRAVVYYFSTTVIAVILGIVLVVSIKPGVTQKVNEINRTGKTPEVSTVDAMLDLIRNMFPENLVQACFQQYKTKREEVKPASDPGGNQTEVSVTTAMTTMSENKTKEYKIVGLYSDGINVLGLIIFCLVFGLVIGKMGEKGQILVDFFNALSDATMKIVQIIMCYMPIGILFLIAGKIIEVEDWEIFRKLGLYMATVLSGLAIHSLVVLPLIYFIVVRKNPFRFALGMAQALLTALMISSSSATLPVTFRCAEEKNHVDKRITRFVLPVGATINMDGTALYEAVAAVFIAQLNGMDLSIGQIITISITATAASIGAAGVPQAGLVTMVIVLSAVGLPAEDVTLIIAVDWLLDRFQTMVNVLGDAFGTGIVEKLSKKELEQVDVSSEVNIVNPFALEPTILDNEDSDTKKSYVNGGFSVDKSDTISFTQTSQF

EAAC1 [2] = target: T2, EAAC1 (Rattus norvegicus, UniProt P51907); assay: Whole-cell current recording of EAAC1WT expressed in HEK 293T cells; type: cell-based; details: for effect on anion current when applied alone: 100 μM applied alone, intracellular SCN−
T2 sequence (P51907 1-523): T1 sequence (P51907 1-523 R446Q) with Q446R
Summary of the method: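 HEK 293T cells transfected with EAAC1 plasmid plus RFP DNA (JetPRIME) and used at least 24 h later; whole-cell patch clamp held at 0 mV. Ki came from test-compound dose-response curves of glutamate-induced anion current at 20, 50 and 100 μM L-glutamate (forward mode: 140 mM NaCl outside, 140 mM KSCN pipette). Reverse mode used KSCN outside with NaCl + 10 mM L-Glu in the pipette. Homoexchange used NaCl + 1 mM L-glutamate outside with NaSCN + 10 mM L-glutamate in the pipette.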

[3] = test system: glutamate transporters in synaptosomes prepared from rat brains; details: (+)-HIP-B eutomer versus (−)-HIP-B; cited from earlier work
EAAC1 [4] = target: T2, EAAC1; assay: Pre-incubation / rapid solution exchange experiment; type: cell-based
Summary of the method: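 Transfected HEK 293T cells, whole-cell at 0 mV; bath 140 mM NaMES, pipette 140 mM KSCN. Test compound (3, 20 or 100 μM) applied 2 s by solution exchange, then rapid washout with simultaneous switch to 1 mM L-glutamate (~10 ms exchange resolution, ~100 mbar). Responses normalised to a 100 μM glutamate control, n = 3; observed rate constants taken as 1/τ.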

[5] = pKa of the 3-hydroxyl-Δ2-isoxazoline group; type: physicochemical; details: pH 7.3, based on its pKa
[6] = cited from earlier work
EAAC1 [7] = target: T2, EAAC1; assay: Laser-pulse photolysis of MNI-caged glutamate, pre-steady-state kinetics; type: cell-based
Summary of the method: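 HEK 293T cells co-transfected with EAAC1 and RFP plasmids, used ≥24 h later; whole-cell clamp at 0 mV. 1 mM MNI-caged L-glutamate pre-applied 4 s, then ~5 ns 355 nm pulse releasing ~60–100 μM glutamate; 160 ms at 50 kHz, ±10 μM test compound. Bath 140 mM NaMES; pipette 140 mM KMES (transport) or KSCN (anion). Exponential fits→decay rate constants.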

Structure (SMILES) | neurotoxicity [1] | apparent affinity for inhibition of glutamate transport (glutamate transport) | current induced in EAAC1R446Q (EAAC1R446Q) [pA] | effect on anion current when applied alone (EAAC1 [2]; 0 mV) | eudismic ratio, inhibition of [3H]D-aspartate uptake [3] | bimolecular rate constant for binding (EAAC1 [4]; estimated from Ki in the 20 μM range and dissociation on the 50 ms time scale) | time scale of binding at the relevant concentration range (EAAC1 [4]; estimated from bimolecular rate constant) [ms] | time for full reversal of inhibition (EAAC1 [4]; washout) [ms] | time scale of dissociation from binding site (EAAC1 [4]; washout experiment) | fraction in neutral form [5] | pKa of the 3-hydroxyl-Δ2-isoxazoline group [6] | effect on peak of transient anion current (EAAC1 [7]; anion conducting mode) | effect on decay time constants τfast and τslow of transient transport current (EAAC1 [7]; forward transport mode) | transport current when applied alone (EAAC1 [2]; 100 μM, NaMES extracellular, KMES pipette, 0 mV) | alleviation of TBOA (1 μM) inhibition of leak anion current (EAAC1 [2]; any concentration tested, up to 70 μM, in the presence of 1 μM TBOA) | Ki (EAAC1 [2]; read-out: Ki value (range used for estimate), approximate value in discussion) [µM] | Ki (EAAC1 [2]; read-out: inhibition constant Ki, glutamate-induced anion current, forward transport mode, 20 μM glutamate, n = 3, 0 mV, KSCN pipette) [µM] | Ki (EAAC1 [2]; read-out: inhibition constant Ki, glutamate-induced anion current, forward transport mode, 100 μM glutamate, n = 3, 0 mV, KSCN pipette) [µM] | Ki (EAAC1 [2]; read-out: inhibition constant in the reverse transport mode, 20 μM glutamate, n = 3, reverse transport mode) [µM] | time constant for activation of anion current by glutamate (EAAC1 [4]; 1 mM glutamate, no inhibitor, limited by solution exchange) [ms]
N[C@H](C(=O)O)[C@H](OCc1ccccc1)C(=O)O (racemic) [TBOA, DL-threo-β-benzyloxyaspartic acid] | neurotoxic | sub-μM range | < 5 | generated outward current | – | – | – | – | – | – | – | – | – | – | – | – | – | – | – | –
O=C(O)[C@H]1NC[C@@H]2C(O)=NO[C@@H]21 [(+)-HIP-B, (+)-(3aS,6S,6aS)-3-Hydroxy-4,5,6,6a-tetrahydro-3aH-pyrrolo[3,4-d]isoxazole-6-carboxylic acid] | – | – | – | did not induce or inhibit anion current | 10 | ~10^6 M^−1s^−1 | 20 to 50 | ≤ 500 | 50 to 60 ms and ~50 ms | less than 1% | 5.1 | inhibited strongly | virtually unaffected | did not elicit transport current | unable to alleviate the TBOA effect | ~20 | 8.7 ± 1.5 | 9.2 ± 1.2 | 23.2 ± 2.5 | –
N[C@@H](CCC(=O)O)C(=O)O [glutamate, L-glutamate, reference compound] | – | – | < 5 | – | – | – | – | – | – | – | – | – | – | – | – | – | – | – | – | 7 ± 2
